Source: ChEMBL document CHEMBL1137710, “Synthesis and in vitro antitumor activity of new quinoxaline derivatives” (2009)

Legend:
Assay type in all cases: functional
UACC-257 = assay: Growth inhibition of human UACC257 cells after 48 hrs by sulforhodamine B assay; details: UACC-257, 48 h; for CC50: read-out: pLC50 (the source's name) (converted); for TGI: read-out: pTGI (converted)
Procedure, shortened: (§1)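 Run in the NCI 60-human-tumour-cell-line panel, tested over a 5-log dose range. Dose–response curves gave three values per cell line, each as a log10 molar concentration: GI50 (50% inhibition of net cell growth), TGI (total inhibition of net growth) and LC50 (50% net cell death). The mean graph midpoint is the arithmetic mean over all lines, with insensitive lines entered at the highest concentration tested.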

SNB-19 = assay: Growth inhibition of human SNB19 cells after 48 hrs by sulforhodamine B assay; details: SNB-19, 48 h; for TGI: read-out: pTGI (converted); procedure, shortened: as §1
EKVX = assay: Growth inhibition of human EKVX cells after 48 hrs by sulforhodamine B assay; details: for TGI: read-out: pTGI (converted)
Procedure, shortened: (§2)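 NCI 60-human-tumor-cell-line panel, with compounds tested over a 5-log dose range. Values are taken from dose-response curves as log10 molar concentrations: GI50 is 50% net growth inhibition, TGI is total growth inhibition, and LC50 is 50% net cell death.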

KM12 = assay: Growth inhibition of human KM12 cells after 48 hrs by sulforhodamine B assay; details: KM12, 48 h; for TGI: read-out: pTGI (converted); procedure, shortened: as §2
ACHN = assay: Growth inhibition of human ACHN cells after 48 hrs by sulforhodamine B assay; details: for TGI: read-out: pTGI (converted)
HOP-92 = assay: Growth inhibition of human HOP92 cells after 48 hrs by sulforhodamine B assay; details: HOP-92, 48 h; for TGI: read-out: pTGI (converted); procedure, shortened: as §2
CCRF-CEM = assay: Growth inhibition of human CCRF-CEM cells after 48 hrs by sulforhodamine B assay; details: for TGI: read-out: pTGI (converted); procedure, shortened: as §2
OVCAR-8 = assay: Growth inhibition of human OVCAR8 cells after 48 hrs by sulforhodamine B assay; details: OVCAR-8, 48 h; for CC50: read-out: pLC50 (the source's name) (converted); for TGI: read-out: pTGI (converted); procedure, shortened: as §2
OVCAR-5 = assay: Growth inhibition of human OVCAR5 cells after 48 hrs by sulforhodamine B assay; details: OVCAR-5, 48 h; for CC50: read-out: pLC50 (the source's name) (converted); for TGI: read-out: pTGI (converted); procedure, shortened: as §2
NCI-H226 = assay: Growth inhibition of human NCI-H226 cells after 48 hrs by sulforhodamine B assay; details: NCI-H226, 48 h; for TGI: read-out: pTGI (converted); procedure, shortened: as §2
COLO 205 = assay: Growth inhibition of human COLO205 cells after 48 hrs by sulforhodamine B assay; details: COLO 205, 48 h; for TGI: read-out: pTGI (converted); procedure, shortened: as §2
T47D = assay: Growth inhibition of human T47D cells after 48 hrs by sulforhodamine B assay; details: for CC50: read-out: pLC50 (the source's name) (converted); for TGI: read-out: pTGI (converted); procedure, shortened: as §1
[1] = Growth inhibition of human Hs 578T cells after 48 hrs by sulforhodamine B assay; details: for CC50: read-out: pLC50 (the source's name) (converted); for TGI: read-out: pTGI (converted); procedure, shortened: as §2
SNB-75 = assay: Growth inhibition of human SNB75 cells after 48 hrs by sulforhodamine B assay; details: SNB-75, 48 h; for TGI: read-out: pTGI (converted); procedure, shortened: as §1
OVCAR-3 = assay: Growth inhibition of human OVCAR-3 cells after 48 hrs by sulforhodamine B assay; details: OVCAR-3, 48 h; for CC50: read-out: pLC50 (the source's name) (converted); for TGI: read-out: pTGI (converted); procedure, shortened: as §2
SN12C = assay: Growth inhibition of human SN12C cells after 48 hrs by sulforhodamine B assay; details: for CC50: read-out: pLC50 (the source's name) (converted); for TGI: read-out: pTGI (converted); procedure, shortened: as §1
SR = assay: Growth inhibition of human SR cells after 48 hrs by sulforhodamine B assay; details: for TGI: read-out: pTGI (converted); procedure, shortened: as §1
Malme-3M = assay: Growth inhibition of human MALME-3M cells after 48 hrs by sulforhodamine B assay; details: for CC50: read-out: pLC50 (the source's name) (converted); for TGI: read-out: pTGI (converted); procedure, shortened: as §2
NCI/ADR-RES = assay: Growth inhibition of human NCI/ADR-RES cells after 48 hrs by sulforhodamine B assay; details: for CC50: read-out: pLC50 (the source's name) (converted); for TGI: read-out: pTGI (converted); procedure, shortened: as §2
PC-3 = assay: Growth inhibition of human PC3 cells after 48 hrs by sulforhodamine B assay; details: PC-3, 48 h; for CC50: read-out: pLC50 (the source's name) (converted); for TGI: read-out: pTGI (converted); procedure, shortened: as §2
HT-29 = assay: Growth inhibition of human HT-29 cells after 48 hrs by sulforhodamine B assay; details: HT-29, 48 h; for TGI: read-out: pTGI (converted); procedure, shortened: as §2
HL-60(TB) = assay: Growth inhibition of human HL-60(TB) cells after 48 hrs by sulforhodamine B assay; details: HL-60, 48 h; for TGI: read-out: pTGI (converted)
Procedure, shortened: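 Tested only on compounds active in a three-line prescreen, in the NCI 60-human-tumour-cell-line panel over a 5-log dose range. Values come from dose–response curves as log10 molar GI50, the concentration inhibiting 50% net cell growth. Log10 TGI (total growth inhibition) and log10 LC50 (50% net cell death) were derived too. Mean graph midpoints include insensitive lines at the highest concentration tested.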

TK-10 = assay: Growth inhibition of human TK10 cells after 48 hrs by sulforhodamine B assay; details: TK-10, 48 h; for CC50: read-out: pLC50 (the source's name) (converted); for TGI: read-out: pTGI (converted); procedure, shortened: as §1
MDA-MB-231 = assay: Growth inhibition of human MDA-MB-231 cells after 48 hrs by sulforhodamine B assay; details: MDA-MB-231, 48 h; for CC50: read-out: pLC50 (the source's name) (converted); for TGI: read-out: pTGI (converted); procedure, shortened: as §2
NCI-H460 = assay: Growth inhibition of human NCI-H460 cells after 48 hrs by sulforhodamine B assay; details: NCI-H460, 48 h; for TGI: read-out: pTGI (converted); procedure, shortened: as §2
RXF 393 = assay: Growth inhibition of human RXF393 cells after 48 hrs by sulforhodamine B assay; details: RXF 393, 48 h; for CC50: read-out: pLC50 (the source's name) (converted); for TGI: read-out: pTGI (converted); procedure, shortened: as §2
A498 = assay: Growth inhibition of human A498 cells after 48 hrs by sulforhodamine B assay; details: A498, 48 h; for CC50: read-out: pLC50 (the source's name) (converted); for TGI: read-out: pTGI (converted); procedure, shortened: as §2

## COc1cc(OC)cc(Oc2nc3cc(N)cc(N)c3nc2-c2ccccc2)c1
UACC-257
  GI50: 2.19 µM
  CC50: 37.2 µM
  TGI: 12.3 µM
SNB-19
  GI50: 2.51 µM
  TGI: 12.6 µM
EKVX
  GI50: 3.8 µM
  TGI: 19.5 µM
KM12
  GI50: 1.02 µM
  TGI: 6.03 µM
ACHN
  GI50: 14.8 µM
  TGI: 33.9 µM
HOP-92
  GI50: 1.35 µM
  TGI: 8.91 µM
CCRF-CEM
  GI50: 1.95 µM
  TGI: 8.71 µM
OVCAR-8
  GI50: 2.88 µM
  CC50: 50.1 µM
  TGI: 16.2 µM
OVCAR-5
  GI50: 3.24 µM
  CC50: 40.7 µM
  TGI: 16.2 µM
NCI-H226
  GI50: 6.61 µM
  TGI: 42.7 µM
COLO 205
  GI50: 10.7 µM
  TGI: 22.4 µM
T47D
  GI50: 2.34 µM
  CC50: 51.3 µM
  TGI: 9.12 µM
[1]
  GI50: 1.32 µM
  CC50: 25.7 µM
  TGI: 4.17 µM
SNB-75
  GI50: 0.126 µM
  TGI: 2.69 µM
OVCAR-3
  GI50: 2.24 µM
  CC50: 55 µM
  TGI: 8.71 µM
SN12C
  GI50: 17 µM
  CC50: 69.2 µM
  TGI: 34.7 µM
SR
  GI50: 1.86 µM
  TGI: 28.8 µM
Malme-3M
  GI50: 0.427 µM
  CC50: 30.2 µM
  TGI: 5.13 µM
NCI/ADR-RES
  GI50: 1.12 µM
  CC50: 18.2 µM
  TGI: 3.89 µM
PC-3
  GI50: 10.2 µM
  CC50: 72.4 µM
  TGI: 27.5 µM
HT-29
  GI50: 4.37 µM
  TGI: 17.8 µM
HL-60(TB)
  GI50: 3.09 µM
  TGI: 25.7 µM
TK-10
  GI50: 28.2 µM
  CC50: > 100 µM
  TGI: 57.5 µM
MDA-MB-231
  GI50: 3.98 µM
  CC50: 87.1 µM
  TGI: 21.9 µM
NCI-H460
  GI50: 2.95 µM
  TGI: 12.6 µM
RXF 393
  GI50: 5.37 µM
  CC50: 44.7 µM
  TGI: 18.2 µM
A498
  GI50: > 100 µM
  CC50: > 100 µM
  TGI: > 100 µM

## COc1ccc(CNc2nc3cc(N)cc(N)c3nc2-c2ccccc2)cc1
UACC-257
  GI50: 16.2 µM
  CC50: 56.2 µM
  TGI: 30.2 µM
SNB-19
  GI50: 41.7 µM
  LC50: > 100 µM
  TGI: > 100 µM
EKVX
  GI50: 14.8 µM
  LC50 (50% net cell kill): 53.7 µM
  TGI: 28.2 µM
KM12
  GI50: 13.2 µM
  LC50 (50% net cell kill): > 100 µM
  TGI: 26.3 µM
ACHN
  GI50: 14.8 µM
  TGI: 33.9 µM
ACHN; read-out: pLC50 (the source's name) (converted)
  CC50: 75.9 µM
HOP-92
  GI50: 12.9 µM
  LC50 (50% net cell death): > 100 µM
  TGI: 37.2 µM
CCRF-CEM
  GI50: 3.39 µM
  LC50: > 100 µM
  TGI: 64.6 µM
OVCAR-8
  GI50: 14.8 µM
  CC50: > 100 µM
  TGI: 39.8 µM
OVCAR-5
  GI50: 20.9 µM
  CC50: > 100 µM
  TGI: 45.7 µM
NCI-H226
  GI50: 20.4 µM
  LC50: > 100 µM
  TGI: 70.8 µM
COLO 205
  GI50: 15.5 µM
  LC50 (50% net cell kill): 74.1 µM
  TGI: 33.9 µM
T47D
  GI50: 2.82 µM
  CC50: 72.4 µM
  TGI: 11 µM
[1]
  GI50: 26.9 µM
  CC50: > 100 µM
  TGI: > 100 µM
SNB-75
  LC50: 72.4 µM
  TGI: 30.2 µM
OVCAR-3
  GI50: 2.24 µM
  CC50: 38.9 µM
  TGI: 7.76 µM
SN12C
  GI50: 17 µM
  CC50: 69.2 µM
  TGI: 34.7 µM
SR
  GI50: 4.07 µM
  LC50 (concentration giving 50% net cell death): > 100 µM
  TGI: > 100 µM
Malme-3M
  GI50: 10.7 µM
  CC50: 47.9 µM
  TGI: 22.4 µM
NCI/ADR-RES
  GI50: 22.9 µM
  CC50: > 100 µM
  TGI: 83.2 µM
PC-3
  GI50: 10.2 µM
  CC50: 72.4 µM
  TGI: 27.5 µM
HT-29
  GI50: 24.5 µM
  LC50: > 100 µM
  TGI: 60.3 µM
HL-60(TB)
  GI50: 13.5 µM
  LC50: > 100 µM
  TGI: 51.3 µM
TK-10
  GI50: 28.2 µM
  CC50: > 100 µM
  TGI: 57.5 µM
MDA-MB-231
  GI50: 2.88 µM
  CC50: 64.6 µM
  TGI: 13.8 µM
NCI-H460
  GI50: 20.4 µM
  LC50 (50% net cell kill): > 100 µM
  TGI: 47.9 µM
RXF 393
  GI50: 5.37 µM
  CC50: 44.7 µM
  TGI: 18.2 µM
A498
  GI50: > 100 µM
  CC50: > 100 µM
  TGI: > 100 µM
